Test results published in ChEMBL document CHEMBL5321203, “8-Amide and 8-carbamate substitution patterns as modulators of 7-hydroxy-4-methylcoumarin's antidepressant profile: Synthesis, biological evaluation and docking studies” (Eur J Med Chem, 2023).
One block for each compound: values may come before it. The source made the active and inactive calls. The rule behind the calls is not given here.

What was measured:
[1] = target: T1, Amine oxidase [flavin-containing] A (Homo sapiens, UniProt P21397); test: Inhibition of recombinant human MAO-A expressed in baculovirus infected BTITN-5B1-4 insect cells using p-tyramine as substrate incubated for 10 mins followed by substrate addition measured after 15 mins by Amplex Red assay; set-up: species or system BTI-TN-5B1-4
T1 sequence (P21397 whole entry): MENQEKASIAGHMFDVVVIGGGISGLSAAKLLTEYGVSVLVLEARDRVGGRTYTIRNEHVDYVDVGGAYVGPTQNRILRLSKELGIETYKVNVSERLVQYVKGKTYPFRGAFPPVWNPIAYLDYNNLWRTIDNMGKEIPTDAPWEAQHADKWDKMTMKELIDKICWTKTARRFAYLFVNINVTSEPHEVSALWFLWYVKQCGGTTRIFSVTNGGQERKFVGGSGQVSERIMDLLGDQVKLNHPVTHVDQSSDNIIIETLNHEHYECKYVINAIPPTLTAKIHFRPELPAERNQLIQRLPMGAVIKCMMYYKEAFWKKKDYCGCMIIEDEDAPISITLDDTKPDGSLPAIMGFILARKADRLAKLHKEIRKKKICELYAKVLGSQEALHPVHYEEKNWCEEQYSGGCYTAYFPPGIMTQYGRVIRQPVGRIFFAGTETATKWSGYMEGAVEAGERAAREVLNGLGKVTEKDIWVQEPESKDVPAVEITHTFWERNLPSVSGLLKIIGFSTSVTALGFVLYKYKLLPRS

[2] = target: T1, Amine oxidase [flavin-containing] A; test: Inhibition of recombinant human MAO-A expressed in baculovirus infected BTITN-5B1-4 insect cells using p-tyramine as substrate at 100 uM incubated for 10 mins followed by substrate addition measured after 15 mins by Amplex Red assay; conditions: bti-tn-5b1-4, 25 min
Procedure, shortened: (§1)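 Microsomal hMAO-A from baculovirus-infected BTI-TN 5B1-4 cells, 1.1 μg protein, in 0.05 M sodium phosphate pH 7.4, preincubated with compound 10 min at 37 °C. Started with 200 μM Amplex Red, 1 U/mL HRP and 1 mM p-tyramine (final). Resorufin fluorescence (ex 545/em 590 nm) read over 15 min at 37 °C; background without enzyme subtracted; vehicle controls run.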

[3] = target: T2, Amine oxidase [flavin-containing] B (Homo sapiens, UniProt P27338); test: Inhibition of recombinant human MAO-B expressed in baculovirus infected BTITN-5B1-4 insect cells using p-tyramine as substrate incubated for 10 mins followed by substrate addition measured after 15 mins by Amplex Red assay; set-up: species or system BTI-TN-5B1-4
T2 sequence (P27338 whole entry): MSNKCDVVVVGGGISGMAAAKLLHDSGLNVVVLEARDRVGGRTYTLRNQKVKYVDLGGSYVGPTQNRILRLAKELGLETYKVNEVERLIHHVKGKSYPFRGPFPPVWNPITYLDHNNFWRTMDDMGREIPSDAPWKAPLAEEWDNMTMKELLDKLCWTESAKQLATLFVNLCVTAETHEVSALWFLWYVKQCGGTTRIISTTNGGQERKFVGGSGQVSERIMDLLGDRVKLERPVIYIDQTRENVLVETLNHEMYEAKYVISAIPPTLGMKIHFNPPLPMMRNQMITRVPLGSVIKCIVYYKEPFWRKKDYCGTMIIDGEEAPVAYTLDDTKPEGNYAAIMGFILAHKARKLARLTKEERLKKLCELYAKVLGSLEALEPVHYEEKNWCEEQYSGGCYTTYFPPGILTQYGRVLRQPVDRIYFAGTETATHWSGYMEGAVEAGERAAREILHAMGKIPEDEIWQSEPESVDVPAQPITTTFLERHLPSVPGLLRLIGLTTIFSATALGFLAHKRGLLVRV

[4] = target: T2, Amine oxidase [flavin-containing] B; test: Inhibition of recombinant human MAO-B expressed in baculovirus infected BTITN-5B1-4 insect cells using p-tyramine as substrate at 100 uM incubated for 10 mins followed by substrate addition measured after 15 mins by Amplex Red assay; conditions: bti-tn-5b1-4, 25 min
[5] = target: T2, Amine oxidase [flavin-containing] B; test: Inhibition of recombinant human MAO-B expressed in baculovirus infected BTITN-5B1-4 insect cells using p-tyramine as substrate at 100 uM incubated for 10 mins followed by substrate addition measured after 15 mins by Amplex Red assay relative to control; conditions: BTI-TN-5B1-4, human, 25 min
[6] = Permeability coefficient of compound incubated for 120 mins by UV-Vis spectroscopy based PAMPA-BBB assay
[7] = Metabolic stability in human liver microsomes assessed as half life at 1 uM measured upto 60 mins by UPLC-MS/MS analysis; assay type: ADME, Microsome
[8] = Chemical stability of compound in CH3COONa/CH3COOH at pH 3.5 assessed as compound remaining at 10 uM incubated overnight by UPLC-MS/MS analysis; assay type: physicochemical; conditions: CH3COONa/CH3COOH buffer, read-out: Stability
Procedure, shortened: (§2)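 Overnight incubation at room temperature, 10 μM final. Buffers: pH 3.5 CH₃COONa/CH₃COOH 0.1 M; pH 7.4 NaH₂PO₄/NaHPO₄ 10 mM; pH 10.4 NaHCO₃/Na₂CO₃ 0.5 M. Aliquots taken at t = 0 and after incubation, analysed by UPLC-MS/MS; expressed as % remaining.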

[9] = Chemical stability of compound in NaH2PO4/NaHPO4 at pH 7.4 assessed as compound remaining at 10 uM incubated overnight by UPLC-MS/MS analysis; assay type: physicochemical; conditions: NaH2PO4/NaHPO4 buffer, read-out: Stability; procedure, shortened: as §2
[10] = Metabolic stability in human liver microsomes assessed as compound remaining at 1 uM measured upto 60 mins by UPLC-MS/MS analysis; assay type: ADME, Microsome; conditions: read-out: Stability
[11] = Metabolic stability in mouse liver microsomes assessed as compound remaining at 1 uM measured upto 60 mins by UPLC-MS/MS analysis; assay type: ADME, Microsome; conditions: read-out: Stability
[12] = Chemical stability of compound in NaHCO3/Na2CO3 at pH 10.4 assessed as compound remaining at 10 uM incubated overnight by UPLC-MS/MS analysis; assay type: physicochemical; conditions: NaHCO3/Na2CO3 buffer, read-out: Stability; procedure, shortened: as §2
[13] = Metabolic stability in human liver microsomes assessed as intrinsic clearance at 1 uM measured upto 60 mins by UPLC-MS/MS analysis; assay type: ADME, Microsome; conditions: read-out: CLH
[14] = Metabolic stability in mouse liver microsomes assessed as half life at 1 uM measured upto 60 mins by UPLC-MS/MS analysis; assay type: ADME, Microsome
[15] = Metabolic stability in mouse liver microsomes assessed as intrinsic clearance at 1 uM measured upto 60 mins by UPLC-MS/MS analysis; assay type: ADME, Microsome; conditions: read-out: CLH
SH-SY5Y = test: Neurotoxicity against human SH-SY5Y cells assessed as reduction in cell viability at 100 uM incubated for 24 hrs by MTT assay; assay type: functional, cell-based
Procedure, shortened: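 SH-SY5Y cells in Ham's F12/EMEM 1:1 with 15% FBS, seeded at 2×10^5 cells/mL and grown 24 h. Treated with 100 μM compound (1% DMSO) for 24 h, then MTT for 2 h; formazan dissolved in DMSO and absorbance read at 540 nm. Viability as % of vehicle control; at least 3 experiments, ANOVA with Bonferroni test.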

[16] = target: T1, Amine oxidase [flavin-containing] A; test: Inhibition of recombinant human MAO-A expressed in baculovirus infected BTITN-5B1-4 insect cells using p-tyramine as substrate at 100 uM incubated for 10 mins followed by substrate addition measured after 15 mins by Amplex Red assay relative to control; conditions: BTI-TN-5B1-4, human, 25 min; procedure, shortened: as §1

Compound: Cc1cc(=O)oc2c(NC(=O)CC(C)(C)C)c(O)ccc12
- inhibition (INH) [2]: Not Active
- IC50 [3]: 7.35 µM

Compound: Cc1cc(=O)oc2c(NC(=O)OC(C)C)c(O)ccc12
- IC50 [1]: 1.88 µM

Compound: Cc1cc(=O)oc2c(NC(=O)/C=C/c3ccccc3)c(O)ccc12
- IC50 [1]: 0.022 µM

Compound: O=C(NCCN1CCOCC1)c1ccc(Cl)cc1 [MOCLOBEMIDE]
- inhibition at 100 µM [5]: 50%

Compound: Cc1cc(=O)oc2c(NC(=O)OCC(C)C)c(O)ccc12
- inhibition (INH) [2]: Not Active
- inhibition (INH) [4]: Not Active

Compound: COc1cc(C(=O)Nc2c(O)ccc3c(C)cc(=O)oc23)cc(OC)c1OC
- inhibition at 100 µM [5]: 50%
- inhibition (INH) [2]: Not Active
- IC50 [3]: 68.3 µM

Compound: CCOC(=O)Nc1c(O)ccc2c(C)cc(=O)oc12
- Papp at 2 h [6]: 4.9 ×10⁻⁶ cm/s
- inhibition (INH) [4]: Not Active

Second part, led by results:

- IC50 [1]: 17.2 µM
Compound: Cc1cc(=O)oc2c(NC(=O)OCc3ccccc3)c(O)ccc12

- inhibition (INH) [2]: Not Active
- IC50 [3]: 31 µM
- inhibition (INH) [4]: Not Active
Compound: Cc1cc(=O)oc2c(NC(=O)C(C)C)c(O)ccc12

- inhibition (INH) [2]: Not Active
- IC50 [3]: 85.9 µM
Compound: Cc1cc(=O)oc2c(NC(=O)CCl)c(O)ccc12

- IC50 [1]: 38.1 µM
- IC50 [3]: 16.3 µM
Compound: C=CC(=O)Nc1c(O)ccc2c(C)cc(=O)oc12

- Papp at 2 h [6]: 8.6 ×10⁻⁶ cm/s
- half-life at 1 µM [7]: 6.84 min
- remaining at 10 µM [8]: 98%
- remaining at 10 µM [9]: 113%
- remaining at 1 h, 1 µM [10]: 0.5%
- remaining at 1 h, 1 µM [11]: 8.3%
- remaining at 10 µM [12]: 118%
- microsomal CLint at 1 µM [13]: 196 µL/min/mg
- half-life at 1 µM [14]: 17.1 min
- microsomal CLint at 1 µM [15]: 131 µL/min/mg
Compound: Cc1ccc(C(=O)Nc2c(O)ccc3c(C)cc(=O)oc23)cc1

- inhibition (INH) [2]: Not Active
Compound: Cc1cc(=O)oc2c(NC(=O)Oc3ccccc3)c(O)ccc12
- Activity (SH-SY5Y): Active

- IC50 [1]: 9.19 µM
Compound: Cc1cc(=O)oc2c(NC(=O)OCCl)c(O)ccc12

- inhibition (INH) [2]: Not Active
- IC50 [3]: 52.7 µM
- inhibition (INH) [4]: Not Active
Compound: CCC(=O)Nc1c(O)ccc2c(C)cc(=O)oc12

- IC50 [3]: 17.3 µM
- inhibition at 100 µM [16]: 50%
Compound: Cc1cc(=O)oc2c(NC(=O)c3ccco3)c(O)ccc12

- inhibition at 100 µM [5]: 50%
- inhibition (INH) [2]: Not Active
Compound: COC(=O)Nc1c(O)ccc2c(C)cc(=O)oc12
